Data taken from ChEMBL document CHEMBL5356993, “Novel pyrazolo[3,4-d]pyrimidine derivatives: design, synthesis, anticancer evaluation, VEGFR-2 inhibition, and antiangiogenic activity” (RSC Med Chem, 2023).

What was measured:
Format in all cases: functional
Details in all cases: read-out: GI
[1] = system: 786-0; test: Antiproliferative activity against human 786-0 cells assessed as cell growth inhibition at 10 uM incubated for 48 hrs by SRB assay relative to control
[2] = system: SNB-75; test: Antiproliferative activity against human SNB-75 cells assessed as cell growth inhibition at 10 uM incubated for 48 hrs by SRB assay relative to control
Procedure, shortened: (§1)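 Cells pre-incubated 24 h at 37°C, 5% CO2, then exposed to compound (DMSO stock diluted in medium with 50 µg/mL gentamicin) for 48 h. Adherent cells fixed with cold TCA (final 10%, 60 min, 4°C); suspension cells fixed with 16% TCA final. Stained with 0.4% SRB in 1% acetic acid for 10 min, dye solubilized in 10 mM Trizma base, absorbance read at 515 nm. Growth calculated against time-zero and untreated control plates.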

[3] = system: MOLT-4; test: Antiproliferative activity against human MOLT-4 cells assessed as cell growth inhibition at 10 uM incubated for 48 hrs by SRB assay relative to control
[4] = system: NCI-H23; test: Antiproliferative activity against human NCI-H23 cells assessed as cell growth inhibition at 10 uM incubated for 48 hrs by SRB assay relative to control
[5] = system: UACC-257; test: Antiproliferative activity against human UACC-257 cells assessed as cell growth inhibition at 10 uM incubated for 48 hrs by SRB assay relative to control; procedure, shortened: as §1
[6] = system: HT-29; test: Antiproliferative activity against human HT-29 cells assessed as cell growth inhibition at 10 uM incubated for 48 hrs by SRB assay relative to control
Procedure, shortened: (§2)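 Cells plated in 96-well plates at […] cells/well and preincubated 24 h at 37 °C, 5% CO2. Time-zero plates were TCA-fixed. Compound was diluted in medium with 50 µg/mL gentamicin and cells exposed for 48 h. Adherent cells fixed with 10% final TCA; suspension cells with 16% final TCA. Plates stained with 0.4% SRB in 1% acetic acid, dye solubilized in 10 mM Trizma, absorbance read at 515 nm. Percent growth calculated against time-zero and control.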

[7] = system: RXF 393; test: Antiproliferative activity against human RXF 393 cells assessed as cell growth inhibition at 10 uM incubated for 48 hrs by SRB assay relative to control; procedure, shortened: as §2
[8] = system: SN12C; test: Antiproliferative activity against human SN12C cells assessed as cell growth inhibition at 10 uM incubated for 48 hrs by SRB assay relative to control
[9] = system: OVCAR-4; test: Antiproliferative activity against human OVCAR-4 cells assessed as cell growth inhibition at 10 uM incubated for 48 hrs by SRB assay relative to control
[10] = system: T47D; test: Antiproliferative activity against human T47D cells assessed as cell growth inhibition at 10 uM incubated for 48 hrs by SRB assay relative to control; procedure, shortened: as §1
[11] = system: MCF7; test: Antiproliferative activity against human MCF7 cells assessed as cell growth inhibition at 10 uM incubated for 48 hrs by SRB assay relative to control
[12] = system: SF-539; test: Antiproliferative activity against human SF-539 cells assessed as cell growth inhibition at 10 uM incubated for 48 hrs by SRB assay relative to control; procedure, shortened: as §2
[13] = system: EKVX; test: Antiproliferative activity against human EKVX cells assessed as cell growth inhibition at 10 uM incubated for 48 hrs by SRB assay relative to control
[14] = system: U-251; test: Antiproliferative activity against human U-251 cells assessed as cell growth inhibition at 10 uM incubated for 48 hrs by SRB assay relative to control; procedure, shortened: as §1
[15] = system: NCI-H522; test: Antiproliferative activity against human NCI-H522 cells assessed as cell growth inhibition at 10 uM incubated for 48 hrs by SRB assay relative to control; procedure, shortened: as §2
[16] = system: NCI-H226; test: Antiproliferative activity against human NCI-H226 cells assessed as cell growth inhibition at 10 uM incubated for 48 hrs by SRB assay relative to control; procedure, shortened: as §2
[17] = system: Hs-578T; test: Antiproliferative activity against human Hs-578T cells assessed as cell growth inhibition at 10 uM incubated for 48 hrs by SRB assay relative to control; procedure, shortened: as §2
[18] = system: K562; test: Antiproliferative activity against human K562 cells assessed as cell growth inhibition at 10 uM incubated for 48 hrs by SRB assay relative to control
[19] = system: M14; test: Antiproliferative activity against human M14 cells assessed as cell growth inhibition at 10 uM incubated for 48 hrs by SRB assay relative to control; procedure, shortened: as §2
[20] = system: CCRF-CEM; test: Antiproliferative activity against human CCRF-CEM cells assessed as cell growth inhibition at 10 uM incubated for 48 hrs by SRB assay relative to control; procedure, shortened: as §2
[21] = system: NCI-H460; test: Antiproliferative activity against human NCI-H460 cells assessed as cell growth inhibition at 10 uM incubated for 48 hrs by SRB assay relative to control
[22] = system: SNB-19; test: Antiproliferative activity against human SNB-19 cells assessed as cell growth inhibition at 10 uM incubated for 48 hrs by SRB assay relative to control; procedure, shortened: as §1
[23] = system: SK-MEL-5; test: Antiproliferative activity against human SK-MEL-5 cells assessed as cell growth inhibition at 10 uM incubated for 48 hrs by SRB assay relative to control; procedure, shortened: as §2
[24] = system: BT-549; test: Antiproliferative activity against human BT-549 cells assessed as cell growth inhibition at 10 uM incubated for 48 hrs by SRB assay relative to control
[25] = system: HCC 2998; test: Antiproliferative activity against human HCC 2998 cells assessed as cell growth inhibition at 10 uM incubated for 48 hrs by SRB assay relative to control

SMILES | inhibition of growth at 10 µM [1] [%] | inhibition of growth at 10 µM [2] [%] | inhibition of growth at 10 µM [3] [%] | inhibition of growth at 10 µM [4] [%] | inhibition of growth at 10 µM [5] [%] | inhibition of growth at 10 µM [6] [%] | inhibition of growth at 10 µM [7] [%] | inhibition of growth at 10 µM [8] [%] | inhibition of growth at 10 µM [9] [%] | inhibition of growth at 10 µM [10] [%] | inhibition of growth at 10 µM [11] [%] | inhibition of growth at 10 µM [12] [%] | inhibition of growth at 10 µM [13] [%] | inhibition of growth at 10 µM [14] [%] | inhibition of growth at 10 µM [15] [%] | inhibition of growth at 10 µM [16] [%] | inhibition of growth at 10 µM [17] [%] | inhibition of growth at 10 µM [18] [%] | inhibition of growth at 10 µM [19] [%] | inhibition of growth at 10 µM [20] [%] | further results
Cc1nc2c(cnn2-c2ccccc2)c(=O)n1-c1ccc(N)cc1 | < 15 | 28.1 | < 15 | 40.1 | 34.3 | < 15 | < 15 | 21.1 | 48.7 | 64.9 | 37.6 | 19.4 | 63.3 | < 15 | < 15 | 18 | 21.4 | 52.1 | < 15 | 21 | inhibition of growth at 10 µM [21]: 16.8%; inhibition of growth at 10 µM [22]: < 15%; inhibition of growth at 10 µM [23]: 66.8%; inhibition of growth at 10 µM [24]: 31.2%; inhibition of growth at 10 µM [25]: < 15%
Cc1nc2c(cnn2-c2ccccc2)c(=O)n1-c1ccc(NC(=O)c2ccco2)cc1 | < 15 | < 15 | < 15 | < 15 | < 15 | < 15 | < 15 | < 15 | 21.2 | 34 | 23.4 | < 15 | 26.9 | < 15 | < 15 | < 15 | < 15 | 30.1 | < 15 | 23.6 | inhibition of growth at 10 µM [21]: < 15%; inhibition of growth at 10 µM [22]: < 15%; inhibition of growth at 10 µM [23]: 23.1%; inhibition of growth at 10 µM [24]: < 15%; inhibition of growth at 10 µM [25]: < 15%
Cc1nc2c(cnn2-c2ccccc2)c(=O)n1-c1ccc(/N=C2\C(=O)Nc3ccccc32)cc1 | < 15 | < 15 | 34.1 | 30.7 | 29.3 | < 15 | 29 | 37.3 | 43.9 | 38.3 | 33.7 | 20.9 | 52.1 | 39.6 | 16.8 | 24.7 | 17.6 | 34.4 | 18.8 | 37.8 | inhibition of growth at 10 µM [21]: < 15%; inhibition of growth at 10 µM [22]: 36%; inhibition of growth at 10 µM [23]: 42.9%; inhibition of growth at 10 µM [24]: 22.1%; inhibition of growth at 10 µM [25]: < 15%
CC(=O)Nc1ccc(-n2c(C)nc3c(cnn3-c3ccccc3)c2=O)cc1 | < 15 | < 15 | 43.6 | 31.7 | 41.7 | < 15 | < 15 | 26.1 | 44.8 | < 15 | 44.4 | 18.9 | 66.8 | < 15 | 25 | 33.5 | < 15 | 55.4 | < 15 | 30.8 | inhibition of growth at 10 µM [21]: < 15%; inhibition of growth at 10 µM [22]: 16.4%; inhibition of growth at 10 µM [23]: 77.4%; inhibition of growth at 10 µM [24]: 48%; inhibition of growth at 10 µM [25]: < 15%
COc1ccc(/C=C/C(=O)c2ccc(-n3c(C)nc4c(cnn4-c4ccccc4)c3=O)cc2)cc1 | 15.4 | < 15 | 55.3 | 27.6 | 25.4 | 28.5 | 15.6 | 18.4 | 34.3 | 65.3 | 91.7 | 22.4 | 57.1 | 25.9 | 42.6 | 29.4 | < 15 | 87.6 | 46.9 | 53.6 | inhibition of growth at 10 µM [21]: < 15%; inhibition of growth at 10 µM [22]: 18.2%; inhibition of growth at 10 µM [23]: 72.3%; inhibition of growth at 10 µM [24]: 55%; inhibition of growth at 10 µM [25]: < 15%
Cc1nc2c(cnn2-c2ccccc2)c(=O)n1-c1ccc(N2C(=O)C=CC2=O)cc1 | < 15 | < 15 | < 15 | < 15 | < 15 | < 15 | < 15 | < 15 | < 15 | < 15 | < 15 | < 15 | < 15 | < 15 | < 15 | < 15 | < 15 | < 15 | < 15 | 32.2 | inhibition of growth at 10 µM [21]: < 15%; inhibition of growth at 10 µM [22]: < 15%; inhibition of growth at 10 µM [23]: < 15%; inhibition of growth at 10 µM [24]: < 15%; inhibition of growth at 10 µM [25]: < 15%
Cc1nc2c(cnn2-c2ccccc2)c(=O)n1-c1ccc(N2C(=O)c3ccccc3C2=O)cc1 | < 15 | < 15 | < 15 | < 15 | < 15 | < 15 | < 15 | < 15 | < 15 | < 15 | < 15 | < 15 | < 15 | < 15 | < 15 | < 15 | < 15 | < 15 | < 15 | < 15 | inhibition of growth at 10 µM [21]: < 15%; inhibition of growth at 10 µM [22]: < 15%; inhibition of growth at 10 µM [23]: < 15%; inhibition of growth at 10 µM [24]: < 15%; inhibition of growth at 10 µM [25]: < 15%
